A selection: hits, their analogues and other compounds. The true share with any hit is near 1.9%.
Hck-Nef inh – inhibitors of Nef-activated human Hck kinase, primary screen, biochemical, Z-Lyte FRET, 384-well, Hck-YEEI; Tyrosine-protein kinase HCK (Homo sapiens), P08631; Recombinant Hck-YEEI plus Nef, Z-Lyte FRET kinase assay; inhibition, % at 20 µM; hit rate 0.68% among 220,000;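 active = Hck-Nef kinase inhibition above about 50%, limit read from the data; inactive = inhibition below that limit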
Target sequence (P08631 whole entry, looked up): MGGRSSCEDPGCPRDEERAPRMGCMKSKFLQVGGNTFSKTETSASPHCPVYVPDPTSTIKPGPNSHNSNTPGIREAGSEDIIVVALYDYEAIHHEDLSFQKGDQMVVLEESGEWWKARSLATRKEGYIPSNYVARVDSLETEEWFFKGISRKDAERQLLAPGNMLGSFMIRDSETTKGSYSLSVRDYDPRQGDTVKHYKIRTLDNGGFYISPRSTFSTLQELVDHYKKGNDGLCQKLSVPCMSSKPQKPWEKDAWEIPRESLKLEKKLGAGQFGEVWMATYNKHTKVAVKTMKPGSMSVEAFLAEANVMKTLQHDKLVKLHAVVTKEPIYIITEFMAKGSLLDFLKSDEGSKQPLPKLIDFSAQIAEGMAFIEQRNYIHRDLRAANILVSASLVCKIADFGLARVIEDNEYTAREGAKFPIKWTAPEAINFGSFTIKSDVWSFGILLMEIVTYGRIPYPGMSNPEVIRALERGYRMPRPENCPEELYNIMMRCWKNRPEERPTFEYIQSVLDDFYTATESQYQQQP
Runt-SMMHC FRET – inhibitors of RUNX1 Runt–CBFb-SMMHC binding, primary screen, biochemical, FRET, Cerulean-Runt, Venus-CBFb-SMMHC, uHTS; Runt-related transcription factor 1 (Homo sapiens) + Core-binding factor subunit beta …; AID 1434, 2008; hit rate 0.74% among 220,000; Cerulean-Runt/Venus-CBFb-SMMHC FRET ratio 530/480, 1 h; inhibition, % at 20 µM;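 active = mean inhibition across duplicate retests at 20 µM reaching about 50%, limit read from the data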;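 also: inhibitors lower the FRET ratio by blocking Runt binding to CBFb-SMMHC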
RanGTP-Imp inh – inhibitors of RanGTP-importin-beta interaction, primary screen, biochemical, FRET, CFP-Ran, YFP-importin-beta, homogeneous | inhibition, % (test concentration not listed) | AID 2216, 2009 | cell-free CFP-Ran/YFP-importin-beta FRET ratio | Ran GTPase (GTP-bound) - importin-beta complex | hit rate 1.1% among 300,000;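 active = more than half of the replicate wells show a fall in the fluorescence ratio signal beyond about 16%, limit read from the data, passing the limit was not always enough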
Runt-CBFb FRET – inhibitors of RUNX1 Runt–CBFb binding, primary screen, biochemical, FRET, Cerulean-Runt, Venus-CBFb, uHTS; Cerulean-Runt/Venus-CBFb FRET ratio 530/480, 1 h; hit rate 0.46% among 220,000; AID 1496, 2009; inhibition, % at 20 µM;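 active = inhibition over about 50% at 20 µM in the single-dose screen, limit read from the data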
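System: Cerulean-labeled Runt domain protein | Quantity: 100 nM of each labeled protein | Schedule: 1 h compound exposure, room temperature | Detection: Fluorescence energy transfer, 422 nm excitation, 530/480 nm emission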
TbHK1 inh – Trypanosoma brucei hexokinase 1 inhibitors, primary screen, biochemical, G6PDH-coupled NADH absorbance, MLSCN library; hexokinase 1 [Trypanosoma brucei]; recombinant TbHK1, G6PDH-coupled NADH A340; inhibition, % at 10 µM; hit rate 0.11% among 220,000;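 active = inhibition of 50% or more in the single-dose primary screen; inactive = inhibition below 50%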
YIC FRET counter – YIC intramolecular FRET probe signal interference, dose response, counter-screen for RanGTP-importin-beta inhibitor project, biochemical, fluorescence FRET. shares compounds with RanGTP-Imp inh. Purified YIC probe, intramolecular FRET ratio YFP/CFP. IC50, µM. hit rate 40% among 1,000;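 active = fitted half-maximal inhibitory concentration no more than tenfold above the top dose tested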
Hck Nef conf – retest of Hck:Nef kinase inhibitor hits, confirmation, biochemical, Z-Lyte FRET, 384-well, p-Tyr peptide counterscreen | shares compounds with Hck-Nef inh | Recombinant Hck-YEEI:Nef, Z-Lyte FRET kinase assay | calls only at 10 µM | hit rate 28% among 1,300;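 active = average inhibition of at least 50%, with Z-scores no higher than 3 in both the phospho-tyrosine peptide and fluorescence counterscreens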
Of the large screens only hits and unclear results are named; the others gave an inactive call (follow-up assays come after a bar, where shown).

CCC(c1nnnn1Cc1ccc(OC)cc1)N1CCN(c2ccc(OC)cc2)CC1 (centres undefined)	Hck-Nef inh 62 | Hck Nef conf inactive
Cn1c(N)c(C(=O)COC(=O)C2(c3ccc(F)cc3)CCCC2)c(=O)n(C)c1=O	RanGTP-Imp inh 21.8 | YIC FRET counter inactive
COc1ccc(NC(=O)CN2C(=O)CC(C)S(=O)(=O)c3ccccc32)cc1 (centres undefined)	RanGTP-Imp inh 18 (no result: Hck-Nef inh, Runt-SMMHC FRET, Runt-CBFb FRET, TbHK1 inh) | YIC FRET counter inactive
CCC(COC)NC(=O)c1ccc(OC)c(OC2CCN(C(C)=O)CC2)c1 (centres undefined)	none (no result: Hck-Nef inh, Runt-SMMHC FRET, Runt-CBFb FRET, TbHK1 inh)
COC(=O)C1=CN(CC2CCCO2)C=C(C(=O)OC)C1c1cccc(O)c1 (centres undefined)	Hck-Nef inh 70.9, Runt-SMMHC FRET 87.0, RanGTP-Imp inh 27.7, Runt-CBFb FRET 76.4 | YIC FRET counter 19.8
Cc1cc(C)c2cc(CN(CCO)Cc3nnnn3Cc3ccccc3)c(=O)[nH]c2c1	Hck-Nef inh 85 | Hck Nef conf inactive
COCCCn1c(=O)c2sccc2n(Cc2ccc(C)cc2)c1=O	none (no result: Hck-Nef inh, Runt-SMMHC FRET, Runt-CBFb FRET, TbHK1 inh)
Fc1ccc(CNC(=S)Nc2ccccc2Cl)cc1	none
COc1ccc(/C=N/NC(=O)c2sc3nc(C)cc(C)c3c2N)cc1	RanGTP-Imp inh 23 | YIC FRET counter 6.6
COc1cc(C2C(C#N)=C(N)N(c3cccnc3)C3=C2C(=O)CCC3)ccc1O (centres undefined)	none
N#Cc1cc2cc3c(cc2nc1SCC(=O)N1CCOCC1)OCO3	none (no result: Hck-Nef inh, Runt-SMMHC FRET, Runt-CBFb FRET, TbHK1 inh)
CC(C)c1ccc(S(=O)(=O)c2cc3cc(Br)ccc3oc2=O)cc1	none
COC(=O)N1C(=O)[C@@](c2ccccc2)(C2CCCCC2)N1C(=O)OC	none (no result: Hck-Nef inh, Runt-SMMHC FRET, Runt-CBFb FRET, TbHK1 inh)
Cc1c(CC(=O)N2CCN(C(=O)C3COc4ccccc4O3)CC2)c(=O)oc2cc(O)c(Cl)cc12 (centres undefined)	RanGTP-Imp inh 44 (no result: Hck-Nef inh, Runt-SMMHC FRET, Runt-CBFb FRET, TbHK1 inh) | YIC FRET counter 2.9
Cc1ccc2nc(N3CCN(Cc4nnnn4Cc4ccccc4)CC3)c(C#N)cc2c1	Runt-SMMHC FRET 62, RanGTP-Imp inh 17 | YIC FRET counter 22
Cn1c(=O)oc2cc(S(=O)(=O)NCCC(=O)N3CC=C(c4ccccc4)CC3)ccc21	RanGTP-Imp inh 18 | YIC FRET counter inactive
CC(=O)N(CN1C(=O)c2ccccc2C1=O)c1cccc(C)c1	none
CSc1nsc(/C=C/Nc2ccc(C)cc2)c1C#N	RanGTP-Imp inh 23.8 | YIC FRET counter inactive
COC(=O)Nc1ccc(NC(C)=O)cc1	RanGTP-Imp inh 17 | YIC FRET counter inactive
Cc1ccc2nc(NCC(=O)O)nc(-c3ccccc3)c2c1	RanGTP-Imp inh 22 | YIC FRET counter 48
COc1ccc(CNCc2c(O)c(Cl)cc3c(C)c(C)c(=O)oc23)c(OC)c1	RanGTP-Imp inh 18 (no result: Hck-Nef inh, Runt-SMMHC FRET, Runt-CBFb FRET, TbHK1 inh) | YIC FRET counter 7
S=c1[nH]nc(-c2ccco2)n1/N=C/c1c(Cl)cccc1Cl	Hck-Nef inh 61, RanGTP-Imp inh inconclusive | Hck Nef conf inactive
O=C(NCc1ccccn1)c1cccc(NS(=O)(=O)c2cccc(F)c2)c1	RanGTP-Imp inh inconclusive
O=C(c1cccc(S(=O)(=O)N2CCOCC2)c1)N1CCCC(C(F)(F)F)C1 (centres undefined)	none (no result: Hck-Nef inh, Runt-SMMHC FRET, Runt-CBFb FRET, TbHK1 inh)
CN1C(=O)/C(=C\C=C2/CCCN2C)N(C)C1=S	RanGTP-Imp inh inconclusive
COc1ccc(/C=C2\SC(=N)N(c3ccc(F)cc3)C2=O)cc1OC	Hck-Nef inh 63 | Hck Nef conf active
CC(C)C(NC(N)=O)C(=O)NC1CCCCC1 (centres undefined)	none
COc1ccc(-c2cc(C(=O)O)nc3ccc4ccccc4c23)cc1OC	RanGTP-Imp inh 18.2 | YIC FRET counter inactive
O=c1/c(=C/c2ccccn2)sc2n1CN(c1ccccc1)CN=2	none
Cc1ccsc1C(=O)NCCc1ccc(S(N)(=O)=O)cc1	none (no result: Hck-Nef inh, Runt-SMMHC FRET, Runt-CBFb FRET, TbHK1 inh)
NS(=O)(=O)c1ccc(CCNC(=O)C(=O)c2c[nH]c3ccccc23)cc1	RanGTP-Imp inh 17.1 | YIC FRET counter inactive
CCn1c(O)c(C=Nc2ccccc2)sc1=S	Runt-SMMHC FRET 68, RanGTP-Imp inh 37 | YIC FRET counter 17
Nc1ncc(Br)cc1S(=O)(=O)NCCC(=O)N1CCN(c2ccccc2)CC1	none (no result: Hck-Nef inh, Runt-SMMHC FRET, Runt-CBFb FRET, TbHK1 inh)
Cc1cc(C)c2c(c1)/C(=c1/sc3n(c1=O)CN(c1ccccc1)CN=3)C(=O)N2	Hck-Nef inh 54, RanGTP-Imp inh 54 | YIC FRET counter inactive | Hck Nef conf inactive
CCOC(=O)/C(=C/c1ccco1)NC(=O)c1ccc(Br)o1	none
CCOC(=O)C1=C(CSc2nc(C)cc(C)c2C#N)OC(N)=C(C#N)C1c1ccccc1 (centres undefined)	RanGTP-Imp inh inconclusive
CCCCOc1ccc(-c2nnn(C(C)(C)C(=O)OC)n2)cc1	none
Cc1ccc(S(=O)(=O)Nc2ccc(O)c(S(=O)(=O)c3ccc(C)cc3)c2)cc1	none (no result: Hck-Nef inh, Runt-SMMHC FRET, Runt-CBFb FRET, TbHK1 inh)
CC1=C(C#N)c2nc(N)c(C#N)c(C)c2/C1=C\c1ccc(OCC(=O)O)c(Cl)c1	none
Cc1ccc(OCC(=O)Nc2ccc(-c3nc4ncccc4o3)cc2)c(C)c1	Hck-Nef inh 106 | Hck Nef conf inactive
Cc1ccc(C2NC(=O)c3c(sc(C)c3C)N2)c(O)c1 (centres undefined)	RanGTP-Imp inh 24.2 | YIC FRET counter inactive
O=C(O)CC1S/C(=N/N=C/c2ccc(-c3ccc(Cl)c([N+](=O)[O-])c3)o2)NC1=O (centres undefined)	Hck-Nef inh 119 | Hck Nef conf inactive
Cc1cc(C)n2nc(C(=O)OCC(=O)c3cc(C)n(CC4CCCO4)c3C)nc2n1 (centres undefined)	none
Cc1nc2ccc(NC(=O)c3cc(S(=O)(=O)N(C)c4ccccc4)ccc3Cl)cc2s1	Hck-Nef inh 52 | Hck Nef conf active
CCOc1ccc(S(=O)(=O)Nc2ccc(C(=O)NCC(C)(C)N3CCOCC3)cc2)cc1	none (no result: Hck-Nef inh, Runt-SMMHC FRET, Runt-CBFb FRET, TbHK1 inh)
N#CCCn1c(SCC(=O)NCC2CCCO2)nc2ccccc21 (centres undefined)	none
COc1ccc(-c2nc3ccccc3[nH]2)cc1	none
Cc1nc2ccc(S(=O)(=O)Nc3cccc(-c4nc5cccnc5s4)c3)cc2s1	none
Cc1cc(Nc2ccc(O)cc2)n2c(nc3ccccc32)c1C#N	none
